Screening data (PubChem)
TPT1 inhibitor: Candida albicans TPT1 enzyme inhibitors, primary screen, biochemical, fluorescence polarization; recombinant caTPT1, FP RNA substrate dephosphorylation; AID 1962, 2009; inhibition, % at 5 µM; 300,000 tested, 0.81% active;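 active = inhibition above the mean of all tested compounds plus 3 SD, set per screening campaign, cut at about 24% in these data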;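 also: plate controls were DMSO alone for no effect and ferristatin control at 100 nM for full effect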
CSN deneddyl inh: inhibitors of CSN-mediated cullin deneddylation, primary screen, biochemical, fluorescence polarization, uHTS; COP9 signalosome complex subunit 5 (Homo sapiens), Q92905; AID 651999, 2013; 360,000 tested, 0.38% active; inhibition, % at 12.5 µM; Purified CSN, SCF-Nedd8-OG deneddylation;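 active = pattern-corrected inhibition above about 35%, with an unprinted fluorescence ratio check between 0.5 and 1.5, limit read from the data, passing the limit was not always enough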;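 also: 0% = enzyme with substrate and 100% = substrate without enzyme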
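Assay system: Purified human Csn5 enzyme expressed in HEK293T cells | Amount: Enzyme 0.24 nM | Measured by: Fluorescence polarization readout | Medium: Tris/NaCl/DTT buffer, pH 7.5 | Compound dosing: One concentration, 12.5 µM, 0.25% DMSO | Times: 90 min incubation of compound, enzyme and substrate at room temperature | Control set: no-enzyme wells high, enzyme-with-substrate wells low | Read-out: % inhibition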
CRFR2-BP ag: agonists of CRF-BP/CRF-R2 complex, primary screen, cell-based, HEK293, calcium dye fluorescence, uHTS | activation, % at 13.2 µM | 350,000 tested, 0.46% active | calcium dye fluorescence (FLIPR); percent of saturating CRF peptide response;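 active = activation of at least 50%, plus an integration ratio under a set limit after plate pattern correction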;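 also: plate controls were neutral control wells without compound for no effect and CRF at EC100 for full effect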
HNF4A DNA FP: change in binding of human HNF4A to DNA, primary screen, biochemical, fluorescence polarization, FITC-DNA; 1 h; activity change, % at 10 µM; 360,000 tested, 0.3% active; AID 1224865, 2016; in the data active = activity change above about 30%, passing the limit was not always enough
CRFBP-R2 block: antagonists of CRF-BP/CRF-R2 complex, primary screen, cell-based, HEK293, calcium dye fluorescence, uHTS; 350,000 tested, 0.59% active; AID 588475, 2011; CRF-induced calcium fluorescence; inhibition, % at 11.8 µM;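 active = inhibition of the ligand-induced calcium signal above about 50% at the single tested concentration, limit read from the data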
Rpn11 block: Rpn11 (PSMD14) deubiquitinase inhibitors, primary screen, biochemical, fluorescence polarization, uHTS. 26S proteasome non-ATPase regulatory subunit 14 (Homo sapiens), O00487. human 26S proteasome, Ub4-pepOG fluorescence polarization; 20S core pre-blocked with epoxomicin. calls only at 20 µM. 360,000 tested, 0.59% active. AID 588493, 2011;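 active = inhibition at 20 µM, scaled to each plate's controls, above about 33%, limit read from the data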
Target sequence (O00487 whole entry, looked up): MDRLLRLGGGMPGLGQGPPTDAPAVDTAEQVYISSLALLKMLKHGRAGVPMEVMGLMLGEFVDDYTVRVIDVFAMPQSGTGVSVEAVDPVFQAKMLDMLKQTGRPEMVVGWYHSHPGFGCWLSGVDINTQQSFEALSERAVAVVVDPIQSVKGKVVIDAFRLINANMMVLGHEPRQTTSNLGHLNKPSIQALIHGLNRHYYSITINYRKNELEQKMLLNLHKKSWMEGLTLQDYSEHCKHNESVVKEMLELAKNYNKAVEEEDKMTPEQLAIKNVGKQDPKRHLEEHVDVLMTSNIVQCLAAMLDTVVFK
TPT1 inh confirm: Candida albicans TPT1 inhibitors, confirmation, biochemical, fluorescence polarization, triplicate; shares compounds with TPT1 inhibitor; recombinant caTPT1, RNase T1 coupled; inhibition, % at 5 µM; 2,400 tested, 74% active; AID 2149, 2009;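 active = inhibition above the primary screen limit, the mean inhibition of all tested compounds plus 3 SD, cut at about 25% in these data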
RNase T1 inh: RNase T1 inhibitors, counter-screen for TPT1 inhibitor project, biochemical, fluorescence polarization. RNase T1 cleavage, 1536-well. AID 2153, 2009. inhibition, % at 5 µM. shares compounds with TPT1 inhibitor. 2,400 tested, 83% active;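 active = inhibition above the solvent-only control well mean plus 3 SD, limit set per screening run, cut at about 23% in these data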;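 also: plate controls were DMSO wells with enzyme for no effect and wells without RNase T1 for full effect; inhibitors block cleavage so intact labeled substrate keeps polarization high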
Target sequence (P00651 whole entry, looked up): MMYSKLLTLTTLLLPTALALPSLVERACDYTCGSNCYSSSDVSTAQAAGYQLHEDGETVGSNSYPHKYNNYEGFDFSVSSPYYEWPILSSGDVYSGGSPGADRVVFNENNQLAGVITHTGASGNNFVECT
Rpn11 confirm: Rpn11 (PSMD14) deubiquitinase inhibitors, confirmation, biochemical, fluorescence polarization, single concentration | shares compounds with Rpn11 block | purified human 26S proteasome, Ub4-pepOG fluorescence polarization; proteasome pretreated with epoxomicin | inhibition, % at 20 µM | 1,900 tested, 29% active | AID 602318, 2012
MMP-2 counter-1: MMP-2 enzyme inhibition, confirmation, counter-screen for RPN11 inhibitor project, biochemical, fluorescence, single concentration. recombinant MMP-2, FRET peptide cleavage fluorescence. shares compounds with Rpn11 block. 1,900 tested, 4% active. inhibition, % at 20 µM;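 also: human MMP-2 activated beforehand with APMA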
Thrombin FP: bovine thrombin protease inhibition, confirmation, counter-screen for Rpn11 inhibitor project, biochemical, fluorescence polarization, single concentration; shares compounds with Rpn11 block; 1,900 tested, 13% active; bovine thrombin cleavage of Ub4-pepOG; AID 602333, 2012; inhibition, % at 20 µM;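 active = mean inhibition at least 40% at 20 µM, or signal 3 deviations below plate average, so some actives read negative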;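 also: plate controls were thrombin with DMSO for no effect and buffer wells lacking thrombin for full effect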
CSN deneddyl val: Csn5 deneddylation inhibitors, confirmation, biochemical, fluorescence polarization, single concentration, SCF-Nedd8OG substrate; shares compounds with CSN deneddyl inh; Csn5 deneddylation of SCF-Nedd8OG, 90 min; inhibition, % at 16.6 µM; 540 tested, 62% active; AID 720654, 2013; in the data active = inhibition above about 50%;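 also: 0% = DMSO with enzyme and 100% = no enzyme wells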
MMP-2 counter-2: MMP-2 protease inhibition counter-screen, confirmation, counter-screen for CSN deneddylation inhibitor project, biochemical, fluorescence, single concentration; shares compounds with CSN deneddyl inh; recombinant MMP-2, FRET substrate fluorescence, 60 min; inhibition, % at 16.6 µM; 540 tested, 33% active; AID 720655, 2013;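 active = corrected plate-normalized z-score of 5 or more, or -5 or less, or inhibition of 15% or more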;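 also: plate controls were DMSO wells with enzyme for no effect and buffer wells lacking MMP-2 for full effect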
Thrombin cntr: thrombin (bovine) inhibition, counter-screen for CSN hits | inhibition, % at 16.6 µM | shares compounds with CSN deneddyl inh | 540 tested, 49% active | bovine thrombin cleavage of Ub4-pepOG, fluorescence polarization;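 active = inhibition at or above a set limit, with a fluorescence interference ratio between 0.5 and a set maximum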
HNF4A confirm: change in HNF4A binding to DNA, retest, confirmation, biochemical, fluorescence polarization, FITC-DNA; 210 tested, 99% active; activity change, % at 12.5 µM; 1 h; shares compounds with HNF4A DNA FP; AID 1224897, 2016; call rule not given here
* = called active by the depositor; i = inactive; x = not tested or not shown; + = active, no number. Hits are enriched below; roughly 2.3% of the tested compounds scored in any of these assays. Rule as the data show it, unless noted: active = inhibition above about 40%; inactive = the rest.

SMILES	TPT1 inhibitor	CSN deneddyl inh	CRFR2-BP ag	HNF4A DNA FP	CRFBP-R2 block	Rpn11 block	TPT1 inh confirm	RNase T1 inh	CSN deneddyl val	MMP-2 counter-2	Thrombin cntr	others
CCN(CC)CCOC(=O)c1ccc(N=Cc2c(O)[nH]c(=O)[nH]c2=O)cc1	60.3*	48.0*	6.1	60.5*	-6.9	+	70.0*	86.6*	x	x	x	Rpn11 confirm=104.3*;MMP-2 counter-1=-6.0;Thrombin FP=73.5*;HNF4A confirm=99.0*
C=CCN1C(=O)NC(=O)/C(=C/C=C/c2ccccc2)C1=O	x	2.8	5.4	20.0	-44.2	i	x	x	x	x	x
CCn1c(O)c(C=Nc2ccc(S(N)(=O)=O)cc2)c(=O)[nH]c1=S	7.3	10.9	9.3	5.0	-22.8	i	x	x	x	x	x
CCCOP(=O)(OCCC)C(NC(=O)c1ccccc1)=C(Cl)Cl	-5.1	-17.9	-1.4	-0.6	-8.9	i	x	x	x	x	x
Cc1cc(N2CCOCC2)ccc1/C=C1\C(=O)NC(=O)N(c2ccccc2)C1=O	4.8	5.2	2.6	5.3	0.2	i	x	x	x	x	x
C=CCN1C(=O)/C(=C/c2ccc(Br)s2)C(=O)NC1=S	27.6*	37.3*	3.9	-5.6	3.3	x	15.1	23.7*	81.0*	12.5	3.1
CC(C)CCn1c(N)c(C(=O)NCc2cccs2)c2nc3ccccc3nc21	0.5	10.2	0.1	6.4	-11.4	i	x	x	x	x	x
O=C1NC(=O)C(=Cc2ccc(Sc3ccccc3)o2)C(=O)N1	4.3	1.1	1.1	-7.7	-18.9	i	x	x	x	x	x
Clc1ccc2c(c1)C(c1ccccc1Cl)=NCc1nncn1-2	-1.3	-1.4	2.1	0.5	-2.3	i	x	x	x	x	x
Cn1cc(C(=O)OCC(=O)N2CCCCC2)c2ccccc21	x	5.7	0.5	3.5	-7.8	i	x	x	x	x	x
Cc1cc(C=C2C(=O)N(C)C(=S)N(C)C2=O)c(C)n1C1CCCCC1	24.5*	49.1*	0.3	20.3	2.2	+	27.6*	39.1*	112.5*	1.4	2.7	Rpn11 confirm=-2.1;MMP-2 counter-1=-27.1;Thrombin FP=14.3
COc1ccc(CN2C(=O)NC(=O)/C(=C\c3cccc(OC)c3OC)C2=O)cc1	15.8	-9.9	-0.2	-1.1	-32.0	i	x	x	x	x	x
O=C1NC(=O)N(Cc2ccccc2)C(=O)/C1=C\C=C\c1ccco1	60.1*	80.6*	8.4	18.0	-71.7	+	46.1*	63.1*	60.5*	2.4	27.2*	Rpn11 confirm=28.5;MMP-2 counter-1=11.2;Thrombin FP=20.6
C=CCN1C(=O)/C(=C/c2ccc3c(c2)CCCN3CCC)C(=O)NC1=S	12.6	11.5	-1.1	4.2	-18.0	i	x	x	x	x	x
Cc1cccc(N2C(=O)NC(=O)/C(=C\C=C\c3ccco3)C2=O)c1	24.6*	50.5*	3.6	4.9	-74.0	i	30.5*	47.8*	83.6*	8.0	9.1
CC(C)(C)c1ccc(O)c(N=Cc2c(O)ccc3ccccc23)c1	134.9*	56.5*	60.3*	76.0	-73.2	x	137.8*	131.2*	66.6*	-18.9	60.8*
Cc1ccc(N2C(=O)NC(=O)/C(=C\C=C\c3ccco3)C2=O)cc1C	37.7*	68.9*	2.8	1.2	-143.9	i	51.3*	69.6*	68.1*	5.9	12.2
O=C1NC(=O)N(Cc2ccco2)C(=O)/C1=C/C=C/c1ccco1	35.0*	45.8*	3.4	-30.8	-24.6	+	39.4*	54.0*	47.6	26.1*	20.0*
C=Cn1ccnc1P(=S)(c1nccn1C=C)C1CCCCC1	-3.6	-0.2	-5.0	-2.2	-0.6	i	x	x	x	x	x
Cc1ccc(/C=C2\C(=O)NC(=S)N(c3cccc(F)c3)C2=O)o1	40.8*	44.7*	3.8	20.8	2.2	x	45.8*	57.1*	64.8*	35.0*	54.4*
CCN1C(=O)C(=Cc2ccc(N3CCOCC3)o2)C(=O)N(CC)C1=S	111.9*	105.9*	36.2	48.0*	-67.7	x	146.3*	136.8*	62.4*	-23.6	69.3*
O=C1NC(=O)N(c2ccc3c(c2)OCO3)C(=O)/C1=C/c1ccc(N2CCCC2)o1	128.1*	41.9*	29.9	143.0	-33.0	x	142.5*	140.2*	123.9*	-14.1	83.0*
